From ChEMBL document CHEMBL1149024, “Naturally occurring antiacne agents” (1994)
Values after ≈ are worked out from the molar mass of the structure shown. Active and inactive are the calls of the source. The calls are words filed in the database; no cut-off is given here.

What follows are compounds tested on Cutibacterium acnes (assay: Antimicrobial activity Propionibacterium acnes ATCC 11827 after 2 days by broth dilution method). Conditions: not given.
Assay type: functional
Procedure, shortened: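 Serial twofold dilutions in DMF; 30 µl of each added to 3 ml NYG broth (0.8% nutrient broth, 0.5% yeast extract, 0.1% glucose), then inoculated with 30 µl of a two-day-old culture. Incubated 2 days at 37°; growth read as turbidity (OD 660 nm). MIC is the lowest concentration giving complete growth inhibition, determined at least twice.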
Work on `CCCCCCCCCCCCCCCc1cccc(O)c1C(=O)O` [ANACARDIC ACID] yielded an MIC of 0.78 µg/mL (≈ 2.24 µM).

Same assay, conditions: Cutibacterium acnes, ATCC 11827, 48 h
Compound `CCCCCCCCCCCCCCCO` has an MBC of 1.56 µg/mL (≈ 6.83 µM).
`CCCCCCCO` [1-HEPTANOL] was tested, and the MBC was 800 µg/mL (≈ 6880 µM).
In the case of `CCCCCCCCCCCCCCCCO` [CETYL ALCOHOL], the MBC is reported as 1.56 µg/mL (≈ 6.43 µM).
In the case of `CCCCCCCCCCO` [DECANOL], the MBC is reported as 50 µg/mL (≈ 316 µM).
With `CCCCCCCCCCCCO` [DODECANOL] the MBC was 6.25 µg/mL (≈ 33.5 µM).
Work on `CCCCCCCCCCCCCCO` [MYRISTYL ALCOHOL] yielded an MBC of 1.56 µg/mL (≈ 7.28 µM).
In the case of `CCCCCCCCCO` [NONANOL], the MBC is reported as 200 µg/mL (≈ 1390 µM).
`CCCCCCCCCCCCCO` [TRIDECAN-1-OL] was tested, and the MBC was 3.13 µg/mL (≈ 15.6 µM).
For `CCCCCCCCCCCO` [UNDECANOL], the MBC was 25 µg/mL (≈ 145 µM).

Same assay, conditions: Cutibacterium acnes, ATCC 11827, 48 h; read-out: MIC
With `CCCCCCCCCCCCCCCO` the MIC was 0.78 µg/mL (≈ 3.41 µM).
With `CCCCCCCCCCCCCCCCCO` the MIC was over 800 µg/mL.
`CCCCCCCCc1cccc(O)c1C(=O)O` was tested, and the MIC was 3.13 µg/mL (≈ 12.5 µM).
In the case of `CCCCCCCCCCc1cccc(O)c1C(=O)O`, the MIC is reported as 1.56 µg/mL (≈ 5.6 µM).
Compound `CCCCCCCCCCC(C)O` (centres undefined) has an MIC of 12.5 µg/mL (≈ 67.1 µM).
With `CCCCCCCCCCCCCCC(C)O` (centres undefined) the MIC was 0.78 µg/mL (≈ 3.22 µM).
Work on `CCCCCCCCCCCCC(C)O` (centres undefined) yielded an MIC of 3.13 µg/mL (≈ 14.6 µM).
Compound `CCC/C=C\C/C=C\CCCCCCCc1cccc(O)c1C(=O)O` has an MIC of 0.78 µg/mL (≈ 2.26 µM).
In the case of `CCCCCCCCCCCCc1cccc(O)c1C(=O)O`, the MIC is reported as 0.39 µg/mL (≈ 1.27 µM).
`CCCCCCCCCCCCCCCCCCCCc1cccc(O)c1C(=O)O` gave an MIC of over 800 µg/mL.
For `CCCCCCC(O)CC` (centres undefined), the MIC was 200 µg/mL (≈ 1390 µM).
Work on `CCCCCc1cccc(O)c1C(=O)O` yielded an MIC of 100 µg/mL (≈ 480 µM).
In the case of `Cc1cccc(O)c1C(=O)O`, the MIC is reported as 200 µg/mL (≈ 1310 µM).
For `CCCCCCC(C)O` (centres undefined), the MIC was 800 µg/mL (≈ 6140 µM).
`CCCCCCCCCCCCCCCCC(C)O` (centres undefined) gave an MIC of over 800 µg/mL.
With `C=C1[C@H]2CC[C@H](C2)C1(C)C` the MIC was 25 µg/mL (≈ 184 µM).
Work on `CCCCCCCCCCCCCCCCCCCCO` [1-EICOSANOL] yielded an MIC of over 800 µg/mL.
With `CCCCCCCO` [1-HEPTANOL] the MIC was 400 µg/mL (≈ 3440 µM).
Compound `CCCCCCO` [1-HEXANOL] has an MIC of over 800 µg/mL.
Work on `CCCCCC(C)O` (centres undefined) [2-HEPTANOL] yielded an MIC of 800 µg/mL (≈ 6880 µM).
`CCCCC(C)O` (centres undefined) [2-HEXANOL] showed an MIC of 800 µg/mL (≈ 7830 µM).
Work on `CCCCCCCC(C)O` (centres undefined) [2-NONANOL] yielded an MIC of 400 µg/mL (≈ 2770 µM).
Compound `CCCCC(O)CC` (centres undefined) [3-HEPTANOL] has an MIC of 800 µg/mL (≈ 6880 µM).
Compound `CCCCCC(O)CC` (centres undefined) [3-OCTANOL] has an MIC of 400 µg/mL (≈ 3070 µM).
`CC1=C[C@@H]2C(=C(C)CC[C@H]2C(C)C)CC1` [(+)-DELTA-CADINENE] was tested, and the MIC was 3.13 µg/mL (≈ 15.3 µM).
Work on `C=C1[C@@H]2CC[C@@H](C2)C1(C)C` [(-)-CAMPHENE] yielded an MIC of 25 µg/mL (≈ 184 µM).
`CC(C)C1=CC2=CC[C@@H]3[C@](C)(CCC[C@@]3(C)C(=O)O)[C@H]2CC1` [ABIETIC ACID] showed an MIC of 25 µg/mL (≈ 82.7 µM).
For `C/C1=C\CC/C(C)=C/CC(C)(C)/C=C/C1` [ALPHA-HUMULONE], the MIC was 3.13 µg/mL (≈ 15.3 µM).
Work on `CC1=CCC2CC1C2(C)C` (stereo not drawn) [ALPHA-PINENE] yielded an MIC of 25 µg/mL (≈ 184 µM).
With `CC1=CC[C@@H](C(C)(C)O)CC1` [ALPHA-TERPINEOL] the MIC was 100 µg/mL (≈ 648 µM).
Work on `C=CC/C=C\C/C=C\CCCCCCCc1cccc(O)c1C(=O)O` [ANACARDIC ACID] yielded an MIC of 0.78 µg/mL (≈ 2.28 µM).
`CCCCCCCCCCCCCCCc1cccc(O)c1C(=O)O` [ANACARDIC ACID] showed an MIC of 0.78 µg/mL (≈ 2.24 µM).
For `CCCCCCCCCCCCCCCCO` [CETYL ALCOHOL], the MIC was 0.78 µg/mL (≈ 3.22 µM).
For `CCCCCCCCCCO` [DECANOL], the MIC was 25 µg/mL (≈ 158 µM).
With `CCCCCCCCCCCCO` [DODECANOL] the MIC was 3.13 µg/mL (≈ 16.8 µM).
Compound `CCCCCCCCCCCCCCO` [MYRISTYL ALCOHOL] has an MIC of 1.56 µg/mL (≈ 7.28 µM).
`CCCCCCCCCO` [NONANOL] showed an MIC of 100 µg/mL (≈ 693 µM).
`CCCCCCCCCCCCCO` [TRIDECAN-1-OL] showed an MIC of 1.56 µg/mL (≈ 7.79 µM).
`CCCCCCCCCCCO` [UNDECANOL] gave an MIC of 12.5 µg/mL (≈ 72.5 µM).

Each compound was assayed on Cutibacterium acnes (assay: Antimicrobial activity Propionibacterium acnes ATCC 11827 at 1.56 ug/ml after 3 days by time-kill curve method). Conditions: not given.
Assay type: functional, organism-based
Procedure, shortened: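 P. acnes ATCC 11827, from a two-day-old culture, was inoculated into NYG broth (0.8% nutrient broth, 0.5% yeast extract, 0.1% glucose) containing the compound predissolved in DMF. Initial inoculum was 1 × 10^6 to 5 × 10^6 CFU/ml. Viable counts were taken at 8, 24 and 48 h from serial 10-fold dilutions on Actinomyces agar, incubated anaerobically at 37° for 3 days.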
In the case of `CCCCCCCCCCCCCCCO`, the Activity is reported as “Active”.

Each compound was assayed on Cutibacterium acnes (assay: Antimicrobial activity at exponential growth phase of Propionibacterium acnes ATCC 11827 assessed as log units reduction in CFU/ml at 1.56 ug/ml after 48 hrs by time-kill curve method). Conditions: not given.
Assay type: functional, organism-based
Procedure, shortened: (§1)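 Growth-phase time-kill: P. acnes ATCC 11827 was grown in NYG broth from a 1 × 10^6 to 5 × 10^6 CFU/ml inoculum. The compound (DMF stock) was added after 0, 8 or 32 h of incubation. Viable counts were taken 24 and 48 h after addition by serial 10-fold dilution plating on Actinomyces agar, incubated anaerobically at 37° for 3 days. Reduction is expressed as log CFU/ml.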
With `CCCCCCCCCCCCCCCO` the Activity was “inactive”.

What follows are compounds tested on Cutibacterium acnes (assay: Antimicrobial activity at exponential growth phase of Propionibacterium acnes ATCC 11827 assessed as log units reduction in CFU/ml at 25 ug/ml after 48 hrs by time-kill curve method). Conditions: not given.
Assay type: functional, organism-based
Procedure, shortened: (§2)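 A 30 µl aliquot of two-day-old culture went into 3 ml NYG broth (initial inoculum 1 × 10^6 to 5 × 10^6 CFU/ml). Compound, dissolved in DMF, was added at set times after incubation began. Viable counts were taken 24 and 48 h after addition from serial 10-fold dilutions plated on Actinomyces agar, incubated anaerobically 3 days at 37°.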
In the case of `CCCCCCCCCCCCCCCO`, the Activity is reported as “Active”.

The compounds below were run on Cutibacterium acnes (assay: Antimicrobial activity at lag growth phase of Propionibacterium acnes ATCC 11827 assessed as log units reduction in CFU/ml at 25 ug/ml after 48 hrs by time-kill curve method). Conditions: not given.
Assay type: functional
Procedure, shortened: as §2
`CCCCCCCCCCCCCCCO` showed an Activity of over 2.

The compounds below were run on Cutibacterium acnes (assay: Antimicrobial activity at exponential growth phase of Propionibacterium acnes ATCC 11827 assessed as log units reduction in CFU/ml at 6.25 ug/ml after 48 hrs by time-kill curve method). Conditions: not given.
Assay type: functional, organism-based
Procedure, shortened: as §1
With `CCCCCCCCCCCCCCCO` the Activity was “inactive”.
